Key:
[1] = target: 5-hydroxytryptamine receptor 1B (Rattus norvegicus, UniProt P28564); assay: Binding affinity towards 5-hydroxytryptamine 1B receptor in rat frontal cortex using [125I]iodocyanopindolol as radio-ligand.; format: tissue-based
[2] = target: T1, 5-hydroxytryptamine receptor 1A (Rattus norvegicus, UniProt P19327); assay: Binding affinity towards 5-hydroxytryptamine 1A receptor in rat hippocampus using [3H]8-OH-DPAT as radio-ligand.
T1 sequence (P19327 whole entry): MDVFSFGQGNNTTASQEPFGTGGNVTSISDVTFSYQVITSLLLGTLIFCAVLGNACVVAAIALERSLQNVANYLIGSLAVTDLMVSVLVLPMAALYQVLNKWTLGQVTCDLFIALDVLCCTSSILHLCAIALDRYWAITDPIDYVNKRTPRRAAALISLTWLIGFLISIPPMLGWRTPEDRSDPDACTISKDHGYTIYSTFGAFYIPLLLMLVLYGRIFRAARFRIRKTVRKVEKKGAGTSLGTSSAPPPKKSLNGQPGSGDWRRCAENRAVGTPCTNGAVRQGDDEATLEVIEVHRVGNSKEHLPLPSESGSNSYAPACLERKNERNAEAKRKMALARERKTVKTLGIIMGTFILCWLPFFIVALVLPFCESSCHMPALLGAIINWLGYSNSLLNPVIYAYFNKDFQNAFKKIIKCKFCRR

Rattus norvegicus = species: Rattus norvegicus; assay: [3H]5-HT reuptake inhibition in Rat brain synaptosomes.; format: functional
Cavia porcellus = species: Cavia porcellus; assay: Sumatriptan induced inhibition of potassium evoked [3H]5-HT release from guinea pig cortex slices; format: functional
How it was run: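 Cortex slices from male Dunkin-Hartley guinea pigs were loaded with [3H]5-HT for 30 min, then given potassium stimulation. Sumatriptan 3 µM alone (control), or with test compound at 30 nM, 300 nM or 3 µM, was superfused before and during S2. Basal-subtracted S2/S1 ratio is expressed as % of the sumatriptan-only ratio. Mean (±SEM) of 3-4 determinations.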

Oryctolagus cuniculus = species: Oryctolagus cuniculus; assay: Inhibition of the contractile responses elicited by sumatriptan in rabbit saphenous vein (RSV); format: functional; details: read-out: pA2 (converted)
How it was run: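 Isolated rabbit saphenous vein segments held in organ baths. Each segment received two sumatriptan concentration-response curves, the second after 60 min incubation with antagonist or control vehicle. Apparent pA2 was calculated from a single antagonist concentration in at least 3 preparations.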

Chain of 5-hydroxytryptamine receptor 1B (P28564 whole entry): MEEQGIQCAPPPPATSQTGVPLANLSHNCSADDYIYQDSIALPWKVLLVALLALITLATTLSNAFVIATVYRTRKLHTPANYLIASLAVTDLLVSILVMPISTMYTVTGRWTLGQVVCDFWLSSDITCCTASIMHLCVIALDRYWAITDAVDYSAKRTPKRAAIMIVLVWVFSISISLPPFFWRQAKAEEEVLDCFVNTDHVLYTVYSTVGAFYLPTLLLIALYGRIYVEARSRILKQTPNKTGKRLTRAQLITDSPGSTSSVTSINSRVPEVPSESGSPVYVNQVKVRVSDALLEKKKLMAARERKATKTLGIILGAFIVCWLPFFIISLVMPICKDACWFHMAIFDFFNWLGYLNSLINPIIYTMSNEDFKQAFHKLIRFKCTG

Work on `COc1ccc(NC(=O)NCCc2c[nH]c3ccc(O)cc23)cc1N1CCN(C)CC1` yielded an IC50 [1] of 467 nM, an IC50 [2] of 57 nM and an IC50 (Rattus norvegicus) of 314 nM.

In the case of `NC(=O)c1ccc2[nH]cc(C3CCNCC3)c2c1`, the IC50 (Rattus norvegicus) is reported as > 100 nM.

`NCCN1CCC(c2c[nH]c3cc(F)ccc23)CC1` gave an IC50 (Rattus norvegicus) of 11 nM.

`Fc1ccc2[nH]cc(CCCCN3CCNCC3)c2c1` was tested, and the IC50 (Rattus norvegicus) was 0.15 nM.

For `COc1ccc(NC(=O)N2CCc3[nH]c4ccc(F)cc4c3C2)cc1N1CCN(C)CC1`, the IC50 [1] was 567 nM, the IC50 [2] was > 800 nM and the IC50 (Rattus norvegicus) was 469 nM.

`COc1ccc(NC(=O)N2CCN(CCCCc3c[nH]c4ccc(F)cc34)CC2)cc1N1CCN(C)CC1` was tested, and the Release (Cavia porcellus) was 120%, the IC50 [1] was 77 nM and the IC50 [2] was 50 nM. The IC50 (Rattus norvegicus) was 0.7 nM and the Kb (Oryctolagus cuniculus) was 20 nM.

With `COc1ccc(NC(=O)N2CCC(c3c[nH]c4ccccc34)CC2)cc1N1CCN(C)CC1` the Release (Cavia porcellus) was 127%, the IC50 [1] was 50 nM and the IC50 [2] was 400 nM. It also gave an IC50 (Rattus norvegicus) of 200 nM and a Kb (Oryctolagus cuniculus) of 20 nM.

For `CN1CCC2(CC1)COc1ccc(NC(=O)NCCN3CCC(c4c[nH]c5cc(F)ccc45)CC3)cc12`, the IC50 [1] was 300 nM, the IC50 [2] was 700 nM and the IC50 (Rattus norvegicus) was 2.2 nM.

`Cc1nc(-c2ccc(-c3ccc(C(=O)Nc4ccc5c(c4)C4(CCN(C)CC4)CO5)cc3)c(C)c2)no1` was tested, and the Release (Cavia porcellus) was 134%, the IC50 [1] was 2.1 nM and the IC50 (Rattus norvegicus) was > 1000 nM.

With `Fc1ccc2[nH]c3c(c2c1)CNCC3` the IC50 (Rattus norvegicus) was > 100 nM.

With `COc1ccc(NC(=O)N2CCC(c3c[nH]c4cccc(F)c34)CC2)cc1N1CCN(C)CC1` the Release (Cavia porcellus) was 145%, the IC50 [1] was 50 nM and the IC50 [2] was 300 nM. It also gave an IC50 (Rattus norvegicus) of 65 nM and a Kb (Oryctolagus cuniculus) of 2 nM.

`COc1ccc(NC(=O)NCCN2CCC(c3c[nH]c4cc(F)ccc34)CC2)cc1N1CCN(C)CC1` showed an IC50 [1] of 223 nM, an IC50 [2] of 160 nM and an IC50 (Rattus norvegicus) of 1.9 nM.

Compound `c1ccc2c(C3CCNCC3)c[nH]c2c1` has an IC50 (Rattus norvegicus) of 60 nM.

Compound `COc1ccc(NC(=O)NCCc2c[nH]c3ccc(F)cc23)cc1N1CCN(C)CC1` has a Release (Cavia porcellus) of 134%, an IC50 [1] of 63 nM and an IC50 [2] of 27 nM. The IC50 (Rattus norvegicus) was 387 nM and the Kb (Oryctolagus cuniculus) was 20 nM.

Compound `COc1ccc(NC(=O)N2CCC(c3c[nH]c4ccc(F)cc34)CC2)cc1N1CCN(C)CC1` has a Release (Cavia porcellus) of 151%, an IC50 [1] of 85 nM and an IC50 [2] of 367 nM. For the same compound, the IC50 (Rattus norvegicus) was 21 nM and the Kb (Oryctolagus cuniculus) was 15.8 nM.

For `COc1ccc(N)cc1N1CCN(C)CC1`, the IC50 (Rattus norvegicus) was > 1000 nM.

In the case of `COc1ccc(NC(=O)N2CCC(c3c[nH]c4ccc(C(N)=O)cc34)CC2)cc1N1CCN(C)CC1`, the Release (Cavia porcellus) is reported as 217%, the IC50 [1] is reported as 113 nM and the IC50 [2] is reported as 17 nM. For the same compound, the IC50 (Rattus norvegicus) was 472 nM and the Kb (Oryctolagus cuniculus) was 15.8 nM.

With `CN1CCC2(CC1)COc1ccc(N)cc12` the IC50 (Rattus norvegicus) was > 1000 nM.

Compound `NCCc1c[nH]c2ccc(F)cc12` has an IC50 (Rattus norvegicus) of 130 nM.

With `Fc1ccc2[nH]cc(C3CCNCC3)c2c1` the IC50 (Rattus norvegicus) was 55 nM.

For `Fc1ccc2[nH]cc(C3CCNC3)c2c1` (stereo not drawn), the IC50 (Rattus norvegicus) was 45 nM.

`CN1CCC2(CC1)COc1ccc(NC(=O)N3CCC(c4c[nH]c5ccc(F)cc45)CC3)cc12` was tested, and the Release (Cavia porcellus) was 125%, the IC50 [1] was 23 nM and the IC50 [2] was > 200 nM. It also gave an IC50 (Rattus norvegicus) of 0.2 nM and a Kb (Oryctolagus cuniculus) of 50.1 nM.

In the case of `COc1ccc(N)cc1OCCN(C)C`, the IC50 (Rattus norvegicus) is reported as > 1000 nM.

In the case of `Fc1cccc2[nH]cc(C3CCNCC3)c12`, the IC50 (Rattus norvegicus) is reported as 60 nM.

Compound `COc1ccc(NC(=O)N2CCC(c3c[nH]c4cc(F)ccc34)CC2)cc1N1CCN(C)CC1` has a Release (Cavia porcellus) of 169%, an IC50 [1] of 80 nM and an IC50 [2] of 667 nM. The IC50 (Rattus norvegicus) was 49 nM and the Kb (Oryctolagus cuniculus) was 25.1 nM.

Compound `COc1ccc(NC(=O)NCCN2CCC(c3c[nH]c4cc(F)ccc34)CC2)cc1OCCN(C)C` has an IC50 [1] of 133 nM, an IC50 [2] of 233 nM and an IC50 (Rattus norvegicus) of 1.2 nM.

In the case of `COc1ccc(NC(=O)N2CCC(c3c[nH]c4ccc(F)cc34)C2)cc1N1CCN(C)CC1` (stereo not drawn), the IC50 [1] is reported as 233 nM, the IC50 [2] is reported as 100 nM and the IC50 (Rattus norvegicus) is reported as 106 nM.

`COc1ccc(NC(=O)N2CCC(CCc3c[nH]c4ccccc34)CC2)cc1N1CCN(C)CC1` was tested, and the Release (Cavia porcellus) was 121%, the IC50 [1] was 120 nM and the IC50 [2] was > 300 nM. For the same compound, the IC50 (Rattus norvegicus) was 10 nM and the Kb (Oryctolagus cuniculus) was 20 nM.

`Fc1ccc2c(C3CCNCC3)c[nH]c2c1` showed an IC50 (Rattus norvegicus) of 20 nM.

In the case of `COc1ccc(NC(=O)N2CCC(c3c[nH]c4ccc(F)cc34)CC2)cc1OCCN(C)C`, the IC50 [1] is reported as 633 nM, the IC50 [2] is reported as > 500 nM and the IC50 (Rattus norvegicus) is reported as 4 nM.

`N#Cc1ccc2[nH]cc(C3CCNCC3)c2c1` was tested, and the IC50 (Rattus norvegicus) was 58 nM.

In the case of `COc1ccc(NC(=O)N2CCC(c3c[nH]c4ccc(C#N)cc34)CC2)cc1N1CCN(C)CC1`, the Release (Cavia porcellus) is reported as 167%, the IC50 [1] is reported as 267 nM and the IC50 [2] is reported as 233 nM. For the same compound, the IC50 (Rattus norvegicus) was 1.9 nM and the Kb (Oryctolagus cuniculus) was 10 nM.

`COc1ccc(NC(=O)c2ccc(-c3ccc(-c4noc(C)n4)cc3C)cc2)cc1N1CCN(C)CC1` [GR-127935] showed a Release (Cavia porcellus) of 114%, an IC50 [2] of 360 nM and an IC50 (Rattus norvegicus) of 1000 nM. For the same compound, the Kb (Oryctolagus cuniculus) was 0.398 nM.

With `c1ccc2c(CCC3CCNCC3)c[nH]c2c1` [INDALPINE] the IC50 (Rattus norvegicus) was 1 nM.

Reference: ChEMBL document CHEMBL1132979, “5-HT reuptake inhibitors with 5-HT(1B/1D) antagonistic activity: a new approach toward efficient antidepressants” (J Med Chem, 2000)
